Experimental data: ChEMBL document CHEMBL4138194, “Synthesis of unprecedented steroidal spiro heterocycles as potential antiproliferative drugs” (Eur J Med Chem, 2018)

How the values were obtained:
A549 = assay: Antiproliferative activity against human A549 cells after 48 hrs by SRB assay; assay type: functional; details: A549, 48 h
Procedure, shortened: (§1)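 Seeded at 2 500 cells/well, per doubling time. Compounds were dissolved in DMSO at 400× the top test concentration and tested in triplicate at dilutions spanning 1–100 µM, starting day 1 after plating, with 0.25% v/v DMSO as control. After 48 h, cells were fixed with cold TCA for 60 min at 4 °C, then SRB-stained. Background-corrected OD was read at 530 nm, and percentage growth was calculated against untreated cells using T0 and end-point OD (NCI formulas).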

HBL-100 = assay: Antiproliferative activity against human HBL100 cells after 48 hrs by SRB assay; assay type: functional; details: HBL-100, 48 h; procedure, shortened: as §1
HeLa = assay: Antiproliferative activity against human HeLa cells after 48 hrs by SRB assay; assay type: functional; procedure, shortened: as §1
SW1573 = assay: Antiproliferative activity against human SW1573 cells after 48 hrs by SRB assay; assay type: functional; details: SW1573, 48 h; procedure, shortened: as §1
T47D = assay: Antiproliferative activity against human T47D cells after 48 hrs by SRB assay; assay type: functional
Procedure, shortened: (§2)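 Plated at 5 000 cells/well, per doubling time. Compounds were dissolved in DMSO at 400× the maximum final concentration and tested in triplicate between 1 and 100 µM for 48 h, beginning day 1 after plating, with 0.25% v/v DMSO as control. Cells were then TCA-fixed for 60 min at 4 °C and SRB-stained. Background-corrected OD was read at 530 nm, and percentage growth was derived against untreated control from start and end OD (NCI formulas).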

WiDr = assay: Antiproliferative activity against human WiDr cells after 48 hrs by SRB assay; assay type: functional; procedure, shortened: as §2
[1] = Cytotoxicity against human hTERT-BJ cells assessed as cell growth inhibition after 48 hrs SRB assay; assay type: cell-based
Procedure, shortened: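 BJ-hTert cells were seeded at 10 000/well and exposed from day 1 for 48 h to compounds in triplicate across 1–100 µM. DMSO stocks were 400× the top concentration, with a 0.25% v/v DMSO control. Cells were fixed with ice-cold TCA for 60 min at 4 °C and SRB-stained. Background-corrected OD was read at 530 nm, and percentage growth was computed relative to untreated cells using T0 and final OD (NCI formulas).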

| SMILES | GI50 (A549) [µM] | GI50 (HeLa) [µM] | GI50 (SW1573) [µM] | GI50 (T47D) [µM] | GI50 (HBL-100) [µM] | GI50 (WiDr) [µM] | GI50 at 48 h [1] [µM] |
| --- | --- | --- | --- | --- | --- | --- | --- |
| CCCCNC(=S)NC[C@]1(O)CC[C@H]2[C@@H]3CC[C@H]4C[C@@H](O)CC[C@]4(C)[C@H]3CC[C@@]21C | 12 | 14 | 9.4 | 5.8 | 13 | 4.5 |  |
| C[C@]12CC[C@@H]3c4ccc(O)cc4CC[C@H]3[C@@H]1CC[C@@]21CN=C(Nc2ccccc2)O1 | 2.6 | 3.3 | 3.4 | 2.6 | 4.4 | 2.6 | 1.4 |
| C[C@]12CC[C@H](O)C[C@@H]1CC[C@@H]1[C@@H]2CC[C@@]2(C)[C@H]1CC[C@@]21CNC(=O)O1 | 3.7 | 4 | 6 | 4.5 | 10 | 3.8 | < 1 |
| CCCCNC1=NC[C@@]2(CC[C@H]3[C@@H]4CC[C@H]5C[C@@H](O)CC[C@]5(C)[C@H]4CC[C@@]32C)O1 | 1.4 | 1.6 | 1.2 | 1.2 | 2.1 | 0.87 | < 1 |
| C[C@]12CC[C@@H]3c4ccc(OCc5ccccc5)cc4CC[C@H]3[C@@H]1CC[C@@]2(O)CN=[N+]=[N-] | 13 | 2.9 | 29 | 4.1 | 22 | 2.4 |  |
| C[C@]12CC[C@@H]3c4ccc(O)cc4CC[C@H]3[C@@H]1CC[C@@]2(O)CNC(=S)NC1CCCCC1 | 4.5 | 3.3 | 14 | 3.9 | 5.1 | 2.8 |  |
| C[C@]12CC[C@@H]3c4ccc(O)cc4CC[C@H]3[C@@H]1CC[C@@]2(O)CNC(=S)Nc1ccccc1 | 9.8 | 6.3 | 21 | 5.7 | 15 | 4.5 |  |
| COC(=O)NC[C@]1(O)CC[C@H]2[C@@H]3CC[C@H]4C[C@@H](O)CC[C@]4(C)[C@H]3CC[C@@]21C | 38 | 70 | 92 | 41 | 99 | 39 |  |
| C[C@]12CC[C@H](O)C[C@@H]1CC[C@@H]1[C@@H]2CC[C@@]2(C)[C@H]1CC[C@@]2(O)CNC(=S)Nc1ccccc1 | 29 | 27 | 27 | 34 | 27 | 17 |  |
| C[C@]12CC[C@@H]3c4ccc(O)cc4CC[C@H]3[C@@H]1CC[C@@]21CNC(=O)O1 | 5.4 | 1.3 | 18 | 4.4 | 6.3 | 9.2 |  |
| C[C@]12CC[C@@H]3c4ccc(O)cc4CC[C@H]3[C@@H]1CC[C@@]21CN=C(NC2CCCCC2)O1 | 1.1 | 1.3 | 1.5 | 0.71 | 1.5 | 0.34 | < 1 |
| CCCCNC(=S)NC[C@]1(O)CC[C@H]2[C@@H]3CCc4cc(O)ccc4[C@H]3CC[C@@]21C | 4.8 | 4.2 | 15 | 3.9 | 7.2 | 4.4 |  |

Continued, in another order:

| GI50 (A549) [µM] | GI50 (HeLa) [µM] | GI50 (SW1573) [µM] | GI50 (T47D) [µM] | SMILES | GI50 (HBL-100) [µM] | GI50 (WiDr) [µM] | GI50 at 48 h [1] [µM] |
| --- | --- | --- | --- | --- | --- | --- | --- |
| 6.8 | 3.5 | 5.9 | 4.3 | COC(=O)NC[C@]1(O)CC[C@H]2[C@@H]3CCc4cc(O)ccc4[C@H]3CC[C@@]21C | 4 | 4.9 |  |
| > 100 | > 100 | > 100 | > 100 | C[C@]12CC[C@H](O)C[C@@H]1CC[C@@H]1[C@@H]2CC[C@@]2(C)[C@H]1CC[C@@]2(O)CN=[N+]=[N-] | > 100 | > 100 |  |
| 16 | 21 | 15 | 18 | C[C@]12CC[C@H](O)C[C@@H]1CC[C@@H]1[C@@H]2CC[C@@]2(C)[C@H]1CC[C@@]2(O)CNC(=S)NC1CCCCC1 | 18 | 18 |  |
| 17 | 22 | 19 | 21 | C[C@]12CC[C@H](O)C[C@@H]1CC[C@@H]1[C@@H]2CC[C@@]2(C)[C@H]1CC[C@@]2(O)CN | 20 | 25 |  |
| 1.5 | 1.6 | 1.5 | 1.2 | C[C@]12CC[C@H](O)C[C@@H]1CC[C@@H]1[C@@H]2CC[C@@]2(C)[C@H]1CC[C@@]21CN=C(NC2CCCCC2)O1 | 2 | 0.96 | 1.2 |
| 39 | 27 | 43 | 30 | C[C@]12CC[C@@H]3c4ccc(O)cc4CC[C@H]3[C@@H]1CC[C@@]2(O)CN | 34 | 22 |  |
| 1.4 | 2.1 | 2.2 | 0.45 | CCCCNC1=NC[C@@]2(CC[C@H]3[C@@H]4CCc5cc(O)ccc5[C@H]4CC[C@@]32C)O1 | 2.9 | 0.34 | < 1 |
| 95 | 7.9 | 85 | 24 | C[C@]12CC[C@H](O)CC1=CC[C@@H]1[C@@H]2CC[C@]2(C)C(c3cccnc3)=CC[C@@H]12 [ABIRATERONE] | > 100 | 42 | 4.5 |
| 3.9 | 5.3 | 3.9 | 2.1 | C[C@]12CC[C@H](O)CC1=CC[C@@H]1[C@@H]2CC[C@]2(C)C(n3cnc4ccccc43)=CC[C@@H]12 [GALETERONE] | 10 | 2.7 | 5 |
